The nature of data set [1]: Inhibition of Bacillus anthracis replicative DNA helicase using Hel-5'FAM:Hel-3'BHQ as substrate assessed as DNA duplex strand unwinding by FRET assay.
Data set [2] in a line: Inhibition of Staphylococcus aureus replicative DNA helicase using Hel-5'FAM:Hel-3'BHQ as substrate assessed as DNA duplex strand unwinding by FRET assay.
The next data set deals with HeLa. The experiment in a line: Cytotoxicity against human HeLa cells by MTT assay in presence of serum free media. The class given is cell-based.
Data set [3] is described as follows: (§1) Non-competitive inhibition of Staphylococcus aureus replicative DNA helicase using ATP as substrate. The procedure, abridged: (§2)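 S. aureus replicative DNA helicase was tested in a FRET-based unwinding assay. An inhibitor dilution series was run across several ATP concentrations. IC50 at each ATP level came from 4-parameter curve fitting, and the mode of inhibition was assigned from how IC50 shifted with ATP concentration.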

A short description of data set [4]: (§3) Competitive inhibition of Staphylococcus aureus replicative DNA helicase using DNA as substrate by Dixon plot analysis. The method, boiled down:
(§4)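 FRET-based strand-unwinding assay with S. aureus replicative DNA helicase. An inhibitor dilution series was run at several oligonucleotide (DNA substrate) concentrations, the lowest being 3 nM. IC50 at each level came from 4-parameter curve fitting. Ki and the inhibition mode were derived from a Dixon plot of the DNA-variation data.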

Data set [5] has as its system Staphylococcus aureus. The experiment in a line: Inhibition of Staphylococcus aureus single-strand DNA-stimulated replicative DNA helicase ATPase activity assessed as release of inorganic phosphate at 50 uM after 30 mins by malachite green assay.
Data set [6] has as its system Staphylococcus aureus. The description is as §1. The procedure, abridged:
as §2

In a further data set the test system is Bacillus anthracis. The experiment in a line: Antibacterial activity against Bacillus anthracis Sterne assessed as inhibition of incorporation of radiolabeled precursors into DNA. The class given is functional, organism-based.
For data set [7], the system named is Staphylococcus aureus. Described as §3. The procedure, abridged: as §4
Data set [8] can be described thus: Selectivity index, ratio of CC50 for human HeLa cells to IC50 for Staphylococcus aureus replicative DNA helicase. The class given is functional.

The source made the active and inactive calls. The rule behind the calls is not given here. Some results are limits rather than exact numbers.

For the molecule `COc1ccc(C(=O)Nc2nc3ccc4nc(SC)sc4c3s2)c(OC)c1`, the IC50 in data set [1] was over 100 µM. Consider `COc1cc(C(=O)Nc2nc3ccc4nc(NCCN(C)C)sc4c3s2)cc(OC)c1OC`, for which the 50% inhibitory concentration (IC50) in [1] and in data set [2] was 0.2 µM in each case. The CC50 in the data set with HeLa is under 0.78 µM.

For `CSc1nc2ccc3nc(NC(=O)CCc4ccccc4)sc3c2s1`, in data set [1], the IC50 is over 100 µM.

As to `CSc1nc2ccc3nc(NC(=O)c4ccc(C)c(C)c4)sc3c2s1`, in data set [1], the 50% inhibitory concentration (IC50) was determined as 3.2 µM. The same measure, in the same setting: for `CSc1nc2ccc3nc(NC(=O)C4CC4)sc3c2s1` the value was over 100 µM; for `CSc1nc2ccc3nc(NC(=O)c4ccc(Oc5ccccc5)cc4)sc3c2s1`, over 100 µM; for `COC(=O)c1ccc(C(=O)Nc2nc3ccc4nc(SC)sc4c3s2)cc1`, 3.7 µM. On the same count and under the same terms, for `CSc1nc2ccc3nc(NC(=O)c4ccc(N5C(=O)CCC5=O)cc4)sc3c2s1` the value was 1.3 µM. As to `COc1cccc(C(=O)Nc2nc3ccc4nc(NCc5ccccc5)sc4c3s2)c1`, the concentration for half-maximal inhibition (IC50) in data set [1] is 75 µM; in data set [2], over 100 µM. Regarding `CSc1nc2ccc3nc(NC(=O)CN4C(=O)CCC4=O)sc3c2s1`, the half-inhibitory concentration (IC50) in data set [1] was over 100 µM. Same read-out and setting: for `CSc1nc2ccc3nc(NC(=O)c4ccccc4Oc4ccccc4)sc3c2s1` the value was over 100 µM; for `CSc1nc2ccc3nc(NC(=O)c4cccc(F)c4)sc3c2s1`, 3.3 µM; for `CSc1nc2ccc3nc(NC(=O)c4cnccn4)sc3c2s1`, 28 µM. On to `CNc1nc2ccc3nc(NC(=O)c4cccc(OC)c4)sc3c2s1`, for which the IC50 was found to be 0.5 µM in data set [1], 2.2 µM in data set [2] and 2 µM in [3]. In addition, in data set [4], the Ki was determined as 2 µM. For the same molecule, in the data set on HeLa, the cytotoxic concentration (CC50) is over 100 µM. For the same molecule, in the data set with Staphylococcus aureus [5], the inhibition result is “inactive”.

Regarding `COc1cc(C(=O)Nc2nc3ccc4nc(NCCO)sc4c3s2)cc(OC)c1OC`, the IC50 in [1] stood at 0.2 µM; in [2] it was 0.3 µM; with Bacillus anthracis, 17 µM. In addition, the inhibition entry with Staphylococcus aureus [6] and with Staphylococcus aureus [7] was “Active” in each case. In the data set with HeLa, the CC50 is over 100 µM. Take `COc1cc(OC)cc(C(=O)Nc2nc3ccc4nc(SC)sc4c3s2)c1`: the IC50 in [1] was found to be 1.7 µM. Still for that read-out and setting: for `CSc1nc2ccc3nc(NC(=O)c4cccc(Cl)c4)sc3c2s1` the value was 5.3 µM; for `CSc1nc2ccc3nc(NC(=O)c4ccc(C(C)(C)C)cc4)sc3c2s1`, over 100 µM.

On to `CSc1nc2ccc3nc(NC(=O)c4ccc(C)cc4)sc3c2s1`, for which, in [1], the 50% inhibitory concentration (IC50) came out at 7.6 µM. Same read-out and setting: for `CSc1nc2ccc3nc(NC(=O)c4c(F)cccc4F)sc3c2s1` the value was 64.5 µM. Consider `COc1cccc(C(=O)Nc2nc3ccc4nc(NC(C)C)sc4c3s2)c1`, for which the concentration for half-maximal inhibition (IC50) in data set [1] is 65 µM; in data set [2], 80 µM. Take `CSc1nc2ccc3nc(NC(=O)c4ccccc4Br)sc3c2s1`: the IC50 in data set [1] was over 100 µM. Same read-out and setting: for `COc1cccc(OC)c1C(=O)Nc1nc2ccc3nc(SC)sc3c2s1` the value was over 100 µM. On to `COc1cccc(C(=O)Nc2nc3ccc4nc(NCCN(C)C)sc4c3s2)c1`, for which the IC50 in data set [1] and in data set [2] was 1 µM each time. As to `CSc1nc2ccc3nc(NC(=O)c4ccc(C#N)cc4)sc3c2s1`, the IC50 in data set [1] was determined as 11 µM. Turning to `COc1cccc(C(=O)Nc2nc3ccc4nc(N5CCOCC5)sc4c3s2)c1`, the concentration for half-maximal inhibition (IC50) in data set [1] worked out at 2.3 µM; in data set [2], 3 µM. The 50% cytotoxic concentration (CC50) in the data set on HeLa is over 100 µM. With `COc1cccc(C(=O)Nc2nc3ccc4nc(NC5CCCCC5)sc4c3s2)c1`, the results for the half-inhibitory concentration (IC50) in data set [1] and in [2] were 90 µM and over 100 µM, respectively.

For `CSc1nc2ccc3nc(NC(=O)c4ccccc4F)sc3c2s1`, the IC50 in data set [1] stood at 50 µM. As for `COc1cc(/C=N/c2nc3ccc4nc(SC)sc4c3s2)cc(OC)c1OC`, the IC50 in data set [2] was over 100 µM.

On to `COc1cccc(C(=O)Nc2nc3ccc4nc(NCCN5CCOCC5)sc4c3s2)c1`, for which the figures for the half-inhibitory concentration (IC50) in [1] and in data set [2] were 0.5 µM and 2.2 µM, respectively. In the data set on HeLa, the CC50 worked out at 9.6 µM. In the case of `COc1cc(CNc2nc3ccc4nc(SC)sc4c3s2)cc(OC)c1OC`, in data set [2], the concentration for half-maximal inhibition (IC50) is over 100 µM. Turning to `COc1c(C(=O)Nc2nc3ccc4nc(SC)sc4c3s2)cnn1C`, the half-maximal inhibitory concentration (IC50) in data set [1] was over 100 µM. On the same count and under the same terms, for `CSc1nc2ccc3nc(NC(=O)c4cccc([N+](=O)[O-])c4)sc3c2s1` the value was 2.8 µM. On to `COc1cc(C(=O)Nc2nc3ccc4nc(NCCN5CCOCC5)sc4c3s2)cc(OC)c1OC`, for which the IC50 in [1] and in data set [2] was 0.2 µM each time. In the data set with HeLa, the CC50 came out at 5.7 µM. In the case of `CSc1nc2ccc3nc(NC(=O)c4ccc(N(C)C)cc4)sc3c2s1`, the IC50 in [1] worked out at 2.4 µM.

Consider `CSc1nc2ccc3nc(NC(=O)c4ccco4)sc3c2s1`, for which the IC50 in data set [1] was determined as 102 µM.

Turning to `CSc1nc2ccc3nc(NC(=O)c4ccccc4C)sc3c2s1`, the half-inhibitory concentration (IC50) in [1] is 6.6 µM.

With `CCN(CC)S(=O)(=O)c1ccc(C(=O)Nc2nc3ccc4nc(SC)sc4c3s2)cc1`, the IC50 in [1] is over 100 µM. `CNc1nc2ccc3nc(NC(=O)c4cc(OC)c(OC)c(OC)c4)sc3c2s1`: the IC50 in data set [1] and in [2] was 0.2 µM in each case. The inhibition entry in the data set with Staphylococcus aureus [6] and with Staphylococcus aureus [7] was “Active” throughout. Moreover, the “Ratio CC50/IC50” value in data set [8] is on record as over 500. For the same molecule, the CC50 in the data set with HeLa is over 100 µM. Further, the inhibition entry in the data set on Staphylococcus aureus [5] is “inactive”.

Turning to `CSc1nc2ccc3nc(NC(=O)c4c(C)cnn4C)sc3c2s1`, the IC50 in [1] was over 50 µM. The same measure, in the same setting: for `CSc1nc2ccc3nc(NC(=O)c4ccc5c(c4)OCCO5)sc3c2s1` the value was 3 µM; for `CSc1nc2ccc3nc(NC(=O)c4cccc(Br)c4)sc3c2s1`, 2.3 µM; for `CSc1nc2ccc3nc(NC(=O)c4cccc(N(C)C)c4)sc3c2s1`, 36 µM. For `CSc1nc2ccc3nc(NC(=O)Cc4ccccc4)sc3c2s1`, the concentration for half-maximal inhibition (IC50) in [1] was found to be 47 µM.

Take `CSc1nc2ccc3nc(NC(=O)c4ccc(OC(C)C)cc4)sc3c2s1`: the half-maximal inhibitory concentration (IC50) in data set [1] was over 100 µM. The same measure, in the same setting: for `CSc1nc2ccc3nc(NC(=O)c4cccs4)sc3c2s1` the value was 90 µM. In the case of `COc1cc(C(=O)Nc2nc3ccc4nc(N5CCN(C)CC5)sc4c3s2)cc(OC)c1OC`, the concentration for half-maximal inhibition (IC50) in [1] was found to be 0.2 µM; in data set [2], 0.2 µM; in the data set with Bacillus anthracis, 10 µM. In the data set with HeLa, the CC50 came out at 2.8 µM. As for `CSc1nc2ccc3nc(NC(=O)c4ccc(Cl)cc4)sc3c2s1`, the IC50 in data set [1] turned out to be 5 µM. On the same count and under the same terms, for `COc1ccc(C(=O)Nc2nc3ccc4nc(SC)sc4c3s2)cc1` the value was 2.2 µM; for `COc1ccc(C(=O)Nc2nc3ccc4nc(SC)sc4c3s2)cc1OC`, 2.1 µM; for `CSc1nc2ccc3nc(NC(=O)COc4ccc(Cl)cc4Cl)sc3c2s1`, over 100 µM. On to `COc1cccc(C(=O)Nc2nc3ccc4nc(SC)sc4c3s2)c1`, for which the results for the IC50 in data set [1] and in data set [2] were 12.5 µM and 6.6 µM, respectively. In addition, the half-maximal cytotoxic concentration (CC50) in the data set on HeLa worked out at 12.4 µM. `CCN(CC)c1ccc(C(=O)Nc2nc3ccc4nc(SC)sc4c3s2)cc1`: the IC50 in [1] is over 100 µM.

Regarding `COc1cccc(C(=O)Nc2nc3ccc4nc(NCCO)sc4c3s2)c1`, the IC50 in data set [1] is 2.2 µM; in data set [2], 4.2 µM. Besides, the CC50 in the data set on HeLa was over 100 µM. Regarding `CCCNc1nc2ccc3nc(NC(=O)c4cccc(OC)c4)sc3c2s1`, the half-maximal inhibitory concentration (IC50) in data set [1] turned out to be 1.1 µM; in data set [2], 1.3 µM. Further, the 50% cytotoxic concentration (CC50) in the data set with HeLa was under 0.08 µM. With `CCOc1ccc(C(=O)Nc2nc3ccc4nc(SC)sc4c3s2)cc1`, in data set [1], the IC50 came to 6.9 µM. Turning to `COc1cc(C(=O)Nc2nc3ccc4nc(SC)sc4c3s2)cc(OC)c1OC`, the half-maximal inhibitory concentration (IC50) was found to be 0.7 µM in data set [1] and 0.4 µM in [2]. Further, the CC50 in the data set with HeLa was over 100 µM. In the case of `CSc1nc2ccc3nc(NC(=O)c4ccccc4Cl)sc3c2s1`, the IC50 in [1] was over 100 µM.

As to `COc1cc2ccccc2cc1C(=O)Nc1nc2ccc3nc(SC)sc3c2s1`, the half-inhibitory concentration (IC50) in data set [1] is over 50 µM.

With `CSc1nc2ccc3nc(NC(=O)c4cccc(N5C(=O)CCC5=O)c4)sc3c2s1`, the concentration for half-maximal inhibition (IC50) in [1] amounted to 5 µM; in data set [2] it was 12 µM. Besides, in the data set with HeLa, the CC50 was over 100 µM.

In the case of `CSc1nc2ccc3nc(NC(=O)c4cc(C)no4)sc3c2s1`, the concentration for half-maximal inhibition (IC50) in [1] was over 50 µM.

Consider `COc1cccc(C(=O)Nc2nc3ccc4nc(NCC(C)C)sc4c3s2)c1`, for which the half-maximal inhibitory concentration (IC50) in data set [1] turned out to be 13 µM; in [2], 9 µM. Also, the CC50 with HeLa came out at 44 µM.

Usually IC50 stands for the concentration needed to halve the response being measured. As usually defined, the CC50 is the concentration giving 50% cytotoxicity. The term Ki denotes a dissociation constant, usually derived from enzyme kinetics or from competition with a known ligand. A low value points to a stronger hold on the target.

Source of the values: ChEMBL document CHEMBL2390890, “Optimization of a novel potent and selective bacterial DNA helicase inhibitor scaffold from a high throughput screening hit” (Bioorg Med Chem Lett, 2013).
